According to ChEMBL document CHEMBL1124824, “Synthesis and biological activity of atrial natriuretic factor analogues: effect of modifications to the disulfide bridge” (J Med Chem, 1990):
pIC50: −log10 of the molar value. Positions of bridges follow the written chain, without caps; N, C: chain ends. Non-standard residues stand in square brackets, D forms with d. Residues, ends and D or L forms follow the SMILES beside them. Asu = N[C@@H](CCCCCC(=O)O)C(=O)O; Mpa = O=C(O)CCS

What was measured:
[1] = organism: Rattus norvegicus; experiment: Compound was tested for the K+ excretion for treated over control animals, the electrolytes tested are; assay type: functional
Outline: (§1)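 Male Sprague-Dawley rats (300-325 g) under halothane/lidocaine had femoral artery, femoral vein and bladder cannulated. After at least 1 h of recovery in restraint, they received Ringer's (1.2 mL/h), with 10-min urine collections over a 30-min control period. Infusion of 0.5 μg/kg per min for 30 min and a 30-min Ringer's recovery followed. Na+, K+ and Cl- were measured with an electrolyte analyzer, reported as treated minus control μmol/sample. Volume ratio is treated/control over three consecutive 10-min samples, six animals.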

[2] = organism: Rattus norvegicus; experiment: Compound was tested for antihypertensive activity in DOCA nephrectomized rats.; assay type: functional
Outline: (§2)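 Rats were anesthetized with halothane after skin infiltration with 2% lidocaine, and the femoral artery and vein were cannulated. After recovery, arterial pressure was recorded. A saline control period was followed by i.v. infusion in 30-min steps at 0.1, 0.2, 0.5 and 1.0 μg/kg per min (70 μL/kg per min). Hydralazine (100 μg/kg per min) was given for standardization. ED50 is in nmol/kg per min, from six animals.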

[3] = organism: Rattus norvegicus; experiment: Compound was tested for the Cl- excretion for treated over control animals, the electrolytes tested are; assay type: functional; outline: as §1
[4] = test system: Rattus norvegicus; experiment: Compound was tested for diuretic activity and the ratio of urine volume for treated over control animals was reported after infused at a dose of 0.5 ug/kg.; assay type: functional; outline: as §1
[5] = target: T1, Atrial natriuretic peptide receptor 2 (Bos taurus, UniProt P46197); experiment: Binding affinity was determined based on the displacement of [125]r-ANF (99-126) from binding sites on bovine adrenal zona glomerulosa cell membranes (Atrionatriuretic peptide receptor B)
T1 sequence (P46197 whole entry): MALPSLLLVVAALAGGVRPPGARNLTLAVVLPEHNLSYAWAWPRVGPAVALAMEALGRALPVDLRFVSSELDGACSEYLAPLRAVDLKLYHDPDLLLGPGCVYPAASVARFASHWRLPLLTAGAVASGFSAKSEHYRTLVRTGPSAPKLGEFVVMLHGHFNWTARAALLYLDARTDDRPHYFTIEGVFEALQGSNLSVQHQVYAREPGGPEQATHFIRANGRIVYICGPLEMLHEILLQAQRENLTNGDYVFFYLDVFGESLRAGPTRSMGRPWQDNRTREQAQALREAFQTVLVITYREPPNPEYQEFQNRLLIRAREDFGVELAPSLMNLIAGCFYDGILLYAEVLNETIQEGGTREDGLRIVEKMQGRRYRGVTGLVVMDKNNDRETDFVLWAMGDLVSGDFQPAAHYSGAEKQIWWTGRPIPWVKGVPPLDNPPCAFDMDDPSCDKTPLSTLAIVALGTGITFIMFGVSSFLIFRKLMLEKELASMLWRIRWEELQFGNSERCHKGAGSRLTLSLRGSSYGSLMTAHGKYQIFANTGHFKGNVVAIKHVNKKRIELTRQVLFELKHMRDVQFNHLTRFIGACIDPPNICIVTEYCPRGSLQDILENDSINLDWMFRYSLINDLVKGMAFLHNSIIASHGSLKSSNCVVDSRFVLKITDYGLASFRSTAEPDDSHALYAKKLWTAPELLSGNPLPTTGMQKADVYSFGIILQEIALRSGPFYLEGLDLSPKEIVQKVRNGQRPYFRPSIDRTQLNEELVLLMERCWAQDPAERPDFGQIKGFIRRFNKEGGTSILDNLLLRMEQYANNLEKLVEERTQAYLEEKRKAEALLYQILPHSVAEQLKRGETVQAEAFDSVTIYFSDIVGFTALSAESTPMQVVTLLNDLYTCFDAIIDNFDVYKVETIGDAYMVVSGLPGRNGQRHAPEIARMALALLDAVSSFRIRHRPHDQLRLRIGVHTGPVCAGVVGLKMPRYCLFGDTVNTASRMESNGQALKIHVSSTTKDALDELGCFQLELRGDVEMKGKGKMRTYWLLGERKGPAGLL

[6] = organism: Rattus norvegicus; experiment: Compound was tested for the Na+ excretion for treated over control animals, the electrolytes tested are; assay type: functional; outline: as §1
[7] = target: T2, Atrial natriuretic peptide receptor 3 (Mus musculus, UniProt P70180); experiment: Binding affinity was determined based on the displacement of [125]r-ANF (99-126) from binding sites on mouse fibroblasts (NIH 3T3) cells (Atrionatriuretic peptide receptor C).
T2 sequence (P70180 whole entry): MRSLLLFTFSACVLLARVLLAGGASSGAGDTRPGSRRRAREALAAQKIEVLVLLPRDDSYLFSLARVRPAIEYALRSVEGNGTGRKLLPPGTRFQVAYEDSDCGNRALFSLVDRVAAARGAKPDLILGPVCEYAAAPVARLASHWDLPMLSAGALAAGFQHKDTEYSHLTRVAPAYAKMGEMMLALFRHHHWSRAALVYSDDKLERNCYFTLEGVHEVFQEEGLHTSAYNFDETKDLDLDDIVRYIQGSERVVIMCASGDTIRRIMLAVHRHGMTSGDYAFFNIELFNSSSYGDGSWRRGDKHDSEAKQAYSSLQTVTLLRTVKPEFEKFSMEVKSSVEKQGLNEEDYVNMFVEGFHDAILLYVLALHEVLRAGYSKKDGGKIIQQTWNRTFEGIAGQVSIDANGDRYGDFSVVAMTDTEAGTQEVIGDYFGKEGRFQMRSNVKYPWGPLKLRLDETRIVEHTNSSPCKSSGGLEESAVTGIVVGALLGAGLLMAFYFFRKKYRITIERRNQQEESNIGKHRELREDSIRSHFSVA

[8] = organism: Rattus norvegicus; experiment: Compound was tested for antihypertensive activity in 5/6 nephrectomized rats.; assay type: functional; outline: as §2
[9] = organism: Oryctolagus cuniculus; experiment: Compound was tested for the inhibition of the stimulated contractions of the superfused rabbit thoracic aortic rings.; assay type: functional, Aorta
Outline: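 Rabbit thoracic aorta rings (4 mm) were held isometrically at 10-g resting tension, superfused and precontracted with phenylephrine. Test peptide was added to the superfusate above the tissue in successively higher doses after each recovery. Doses were based on peptide content. EC50 came from the dose-response curve, mean of three determinations ± SEM.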

[10] = organism: Rattus norvegicus; experiment: Compound was tested for the Cl- excretion for treated over control animals.; assay type: functional; outline: as §1
[11] = organism: Rattus norvegicus; experiment: Compound was tested for the Na+ excretion for treated over control animals.; assay type: functional; outline: as §1
[12] = organism: Rattus norvegicus; experiment: Compound was tested for the K+ excretion for treated over control animals.; assay type: functional; outline: as §1

`CC[C@H](C)[C@@H]1NC(=O)[C@H](CCCN=C(N)N)NC(=O)[C@H](CC(=O)O)NC(=O)[C@H]([C@@H](C)CC)NC(=O)[C@H](CCCN=C(N)N)NC(=O)CNC(=O)CNC(=O)[C@H](Cc2ccccc2)NC(=O)CCSSC[C@@H](C(=O)N[C@@H](CC(N)=O)C(=O)N[C@@H](CO)C(=O)N[C@@H](Cc2ccccc2)C(=O)N[C@@H](CCCN=C(N)N)C(=O)N[C@@H](Cc2ccc(O)cc2)C(=O)O)NC(=O)CNC(=O)[C@H](CC(C)C)NC(=O)CNC(=O)[C@H](CO)NC(=O)[C@H](CCC(N)=O)NC(=O)[C@H](C)NC(=O)CNC1=O` ([Mpa]FGGRIDRIGAQSGLGCNSFRY-OH; disulfide 1-17) showed an Electrolyte excretion [1] of 22.6 uM sample-1, an ED50 [2] of 1.1 nM/min/kg and an Electrolyte excretion [3] of 52.9 uM sample-1. The Ratio [4] was 1.7, the pIC50 [5] was 8.99 and the Electrolyte excretion [6] was 30.4 uM sample-1. It also gave a pIC50 [7] of 9.66, an ED50 [8] of 1.5 nM/min/kg and an EC50 [9] of 1.1e-10 M 50ul-1.

`CC[C@H](C)[C@@H]1NC(=O)[C@H](CCCN=C(N)N)NC(=O)[C@H](CC(=O)O)NC(=O)[C@H]([C@@H](C)CC)NC(=O)[C@H](CCCN=C(N)N)NC(=O)CNC(=O)CNC(=O)[C@H](Cc2ccccc2)NC(=O)CCCCC[C@@H](C(=O)N[C@@H](CC(N)=O)C(=O)N[C@@H](CO)C(=O)N[C@@H](Cc2ccccc2)C(=O)N[C@@H](CCCN=C(N)N)C(=O)N[C@@H](Cc2ccc(O)cc2)C(=O)O)NC(=O)CNC(=O)[C@H](CC(C)C)NC(=O)CNC(=O)[C@H](CO)NC(=O)[C@H](CCC(N)=O)NC(=O)[C@H](C)NC(=O)CNC1=O` (FGGRIDRIGAQSGLG[Asu]NSFRY-OH; lactam N-16) showed an Electrolyte excretion [10] of 10 uM sample-1, a Ratio [4] of 2.1 and an Electrolyte excretion [11] of 4.8 uM sample-1. It also gave an ED50 [8] of 5.7 nM/min/kg and an Electrolyte excretion [12] of 0 uM sample-1.
